No end group written: not given here.

Data set [1] is described as follows: Circular dichroism of GRK2 peptides. The note with it: 16 µM peptide in PBS pH 7.0, 4°C. It is filed as physicochemical. In outline: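 Far-UV CD spectra recorded at 4°C over 200–280 nm in a 1.0 cm pathlength cuvette (1 nm/min, 4 s response, 1 nm bandwidth). Test peptide was diluted to 16 µM in PBS pH 7.0 with varying trifluoroethanol. Observed ellipticity was converted to molar ellipticity using mean residue weight, path length and concentration. Relative helix content was deduced from these spectra.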

Another data set concerns the target T1, GRK2 (β2AR substrate) (Bos taurus, UniProt P21146).
T1 sequence (P21146 1-689): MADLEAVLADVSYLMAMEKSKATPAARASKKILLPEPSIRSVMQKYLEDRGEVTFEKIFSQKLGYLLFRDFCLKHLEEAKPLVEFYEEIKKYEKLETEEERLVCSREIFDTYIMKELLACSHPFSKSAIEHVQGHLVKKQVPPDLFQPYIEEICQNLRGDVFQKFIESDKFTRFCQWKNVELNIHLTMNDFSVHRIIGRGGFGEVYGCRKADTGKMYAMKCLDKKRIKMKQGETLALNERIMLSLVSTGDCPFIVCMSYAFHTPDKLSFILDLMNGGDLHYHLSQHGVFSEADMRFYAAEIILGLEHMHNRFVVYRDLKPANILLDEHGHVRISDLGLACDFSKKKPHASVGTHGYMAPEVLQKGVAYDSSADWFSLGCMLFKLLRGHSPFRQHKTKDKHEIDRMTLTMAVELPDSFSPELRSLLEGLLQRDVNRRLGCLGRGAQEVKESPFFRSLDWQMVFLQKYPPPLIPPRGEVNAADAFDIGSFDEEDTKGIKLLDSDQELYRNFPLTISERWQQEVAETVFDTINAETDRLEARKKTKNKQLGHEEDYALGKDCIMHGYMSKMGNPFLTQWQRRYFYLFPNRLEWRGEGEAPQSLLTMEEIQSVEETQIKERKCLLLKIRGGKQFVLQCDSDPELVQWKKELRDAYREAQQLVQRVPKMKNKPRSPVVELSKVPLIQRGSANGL
As to the kind of experiment: Inhibition of GRK2 phosphorylation of β2AR by GRK peptides. The data set is classed as biochemical.

The target in data set [2] is T2, GRK2 (rhodopsin substrate) (Bos taurus, UniProt P21146).
T2 sequence (P21146 1-689): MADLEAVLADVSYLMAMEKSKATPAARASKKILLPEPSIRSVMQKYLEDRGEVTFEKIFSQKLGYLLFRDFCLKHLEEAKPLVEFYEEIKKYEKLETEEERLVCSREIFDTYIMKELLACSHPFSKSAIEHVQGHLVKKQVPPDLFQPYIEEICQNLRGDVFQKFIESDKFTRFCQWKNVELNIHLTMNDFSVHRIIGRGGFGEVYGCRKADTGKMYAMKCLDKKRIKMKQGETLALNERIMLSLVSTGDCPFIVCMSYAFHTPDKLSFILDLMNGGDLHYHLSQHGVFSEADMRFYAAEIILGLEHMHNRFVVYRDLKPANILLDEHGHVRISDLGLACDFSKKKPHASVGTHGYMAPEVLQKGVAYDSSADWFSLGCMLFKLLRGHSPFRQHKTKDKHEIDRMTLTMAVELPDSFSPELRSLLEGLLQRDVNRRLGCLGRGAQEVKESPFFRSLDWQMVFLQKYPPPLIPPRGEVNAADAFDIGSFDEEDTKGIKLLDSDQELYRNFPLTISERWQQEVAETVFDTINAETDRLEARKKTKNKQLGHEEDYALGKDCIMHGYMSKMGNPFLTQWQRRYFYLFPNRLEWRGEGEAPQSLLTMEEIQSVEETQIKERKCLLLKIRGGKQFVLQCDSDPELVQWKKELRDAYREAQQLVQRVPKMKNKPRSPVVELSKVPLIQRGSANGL
In words: Inhibition of GRK2 phosphorylation of Rho* by GRK peptides. As to conditions: 1-15 µM rhodopsin, 60 µM peptide; 3 independent experiments. It is filed as biochemical. In outline:
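Sf9-expressed, purified GRK2 (20 nM) phosphorylated 1–15 µM light-activated rhodopsin with or without 60 µM test peptide. Products were resolved by SDS-PAGE and autoradiographed, then bands were excised and scintillation-counted. Values are mean ± SD from three experiments.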

Data set [3] deals with T2, GRK2 (rhodopsin substrate). The note with it: cited from earlier work.
Data set [4] relates to β2-adrenergic receptor (β2AR). In words: Phosphorylation of purified β2AR by purified GRK2 mutants. The data set is classed as biochemical, human. The note with it: 50 nM β2AR in mixed micelles, 20 nM GRK2, 10 µM isoproterenol, 0.2 mM ATP, 30°C; 3 experiments.
In a further data set the test system is rhodopsin (Rho*). As to the kind of experiment: Phosphorylation of light-activated rhodopsin. The data set is classed as biochemical. The note with it: COS-1 lysates, 2-20 min, 30°C; autoradiography (Fig. 1B).
The subject of another data set is GPCR. The note with it: cited from earlier work.

In the case of MADLEAPLADVYSL [Pro peptide], the “helix formation” value in data set [1] (in solution without TFE (0% TFE)) is recorded as “minimal helical formation in solution”; in data set [1] (in the presence of TFE (25-50%)), “no helix formation was observed”.
For orientation: IC50 means the concentration at which inhibition is half-maximal. The molecule MADLEAVLADVYSL [GRK2 peptide] had an IC50 at GRK2 (β2AR substrate) of roughly 50 µM. Moreover, the “Km change” value in data set [2] is recorded as “no change in the Km”.
For the molecule “MELENIVANTLLK [GRK5 peptide, reference compound]”, at GRK2 (β2AR substrate) (200 µM peptide, 3 experiments (Fig. 4E)), the “effect on GRK2-mediated β2AR phosphorylation” value is listed as “no significant effect”. Besides, the “effect on GRK2-mediated phosphorylation of rhodopsin” value in data set [3] is “no effect”.

B1: D3K: GRK2 amino terminal point mutant, Asp-3 to lysine (protein)
chain: MAKLEAVLADVSYLMAMEKSKATPAARASKKILLPEPSIRSVMQKYLEDRGEVTFEKIFSQKLGYLLFRDFCLKHLEEAKPLVEFYEEIKKYEKLETEEERLVCSREIFDTYIMKELLACSHPFSKSAIEHVQGHLVKKQVPPDLFQPYIEEICQNLRGDVFQKFIESDKFTRFCQWKNVELNIHLTMNDFSVHRIIGRGGFGEVYGCRKADTGKMYAMKCLDKKRIKMKQGETLALNERIMLSLVSTGDCPFIVCMSYAFHTPDKLSFILDLMNGGDLHYHLSQHGVFSEADMRFYAAEIILGLEHMHNRFVVYRDLKPANILLDEHGHVRISDLGLACDFSKKKPHASVGTHGYMAPEVLQKGVAYDSSADWFSLGCMLFKLLRGHSPFRQHKTKDKHEIDRMTLTMAVELPDSFSPELRSLLEGLLQRDVNRRLGCLGRGAQEVKESPFFRSLDWQMVFLQKYPPPLIPPRGEVNAADAFDIGSFDEEDTKGIKLLDSDQELYRNFPLTISERWQQEVAETVFDTINAETDRLEARKKTKNKQLGHEEDYALGKDCIMHGYMSKMGNPFLTQWQRRYFYLFPNRLEWRGEGEAPQSLLTMEEIQSVEETQIKERKCLLLKIRGGKQFVLQCDSDPELVQWKKELRDAYREAQQLVQRVPKMKNKPRSPVVELSKVPLIQRGSANGL
For B1, the “decrease in β2AR phosphorylation activity vs wild-type GRK2” value (“decrease” below) in data set [4] is ~ 60%. In addition, in the data set on rhodopsin (Rho*), the “ability to phosphorylate Rho*” value is reported as “completely defective in their ability to phosphorylate Rho*”.

B2: D10A: GRK2 amino terminal point mutant (protein)
chain: MADLEAVLAAVSYLMAMEKSKATPAARASKKILLPEPSIRSVMQKYLEDRGEVTFEKIFSQKLGYLLFRDFCLKHLEEAKPLVEFYEEIKKYEKLETEEERLVCSREIFDTYIMKELLACSHPFSKSAIEHVQGHLVKKQVPPDLFQPYIEEICQNLRGDVFQKFIESDKFTRFCQWKNVELNIHLTMNDFSVHRIIGRGGFGEVYGCRKADTGKMYAMKCLDKKRIKMKQGETLALNERIMLSLVSTGDCPFIVCMSYAFHTPDKLSFILDLMNGGDLHYHLSQHGVFSEADMRFYAAEIILGLEHMHNRFVVYRDLKPANILLDEHGHVRISDLGLACDFSKKKPHASVGTHGYMAPEVLQKGVAYDSSADWFSLGCMLFKLLRGHSPFRQHKTKDKHEIDRMTLTMAVELPDSFSPELRSLLEGLLQRDVNRRLGCLGRGAQEVKESPFFRSLDWQMVFLQKYPPPLIPPRGEVNAADAFDIGSFDEEDTKGIKLLDSDQELYRNFPLTISERWQQEVAETVFDTINAETDRLEARKKTKNKQLGHEEDYALGKDCIMHGYMSKMGNPFLTQWQRRYFYLFPNRLEWRGEGEAPQSLLTMEEIQSVEETQIKERKCLLLKIRGGKQFVLQCDSDPELVQWKKELRDAYREAQQLVQRVPKMKNKPRSPVVELSKVPLIQRGSANGL
B2: the “decrease” value in data set [4] is 90–95%. Moreover, the “ability to phosphorylate Rho*” value in the data set with rhodopsin (Rho*) is listed as “completely defective in their ability to phosphorylate Rho*”.

B3: L4A: GRK2 amino terminal point mutant, Leu-4 to alanine (protein)
chain: MADAEAVLADVSYLMAMEKSKATPAARASKKILLPEPSIRSVMQKYLEDRGEVTFEKIFSQKLGYLLFRDFCLKHLEEAKPLVEFYEEIKKYEKLETEEERLVCSREIFDTYIMKELLACSHPFSKSAIEHVQGHLVKKQVPPDLFQPYIEEICQNLRGDVFQKFIESDKFTRFCQWKNVELNIHLTMNDFSVHRIIGRGGFGEVYGCRKADTGKMYAMKCLDKKRIKMKQGETLALNERIMLSLVSTGDCPFIVCMSYAFHTPDKLSFILDLMNGGDLHYHLSQHGVFSEADMRFYAAEIILGLEHMHNRFVVYRDLKPANILLDEHGHVRISDLGLACDFSKKKPHASVGTHGYMAPEVLQKGVAYDSSADWFSLGCMLFKLLRGHSPFRQHKTKDKHEIDRMTLTMAVELPDSFSPELRSLLEGLLQRDVNRRLGCLGRGAQEVKESPFFRSLDWQMVFLQKYPPPLIPPRGEVNAADAFDIGSFDEEDTKGIKLLDSDQELYRNFPLTISERWQQEVAETVFDTINAETDRLEARKKTKNKQLGHEEDYALGKDCIMHGYMSKMGNPFLTQWQRRYFYLFPNRLEWRGEGEAPQSLLTMEEIQSVEETQIKERKCLLLKIRGGKQFVLQCDSDPELVQWKKELRDAYREAQQLVQRVPKMKNKPRSPVVELSKVPLIQRGSANGL
Turning to B3, the “decrease” value in data set [4] is given as 90–95%.

B4: V477D: mutation in the AGC kinase C-tail of GRK2, literature (protein, UniProt P25098 1-689, looked up, variant V477D)
Beta-adrenergic receptor …: MADLEAVLADVSYLMAMEKSKATPAARASKKILLPEPSIRSVMQKYLEDRGEVTFEKIFSQKLGYLLFRDFCLNHLEEARPLVEFYEEIKKYEKLETEEERVARSREIFDSYIMKELLACSHPFSKSATEHVQGHLGKKQVPPDLFQPYIEEICQNLRGDVFQKFIESDKFTRFCQWKNVELNIHLTMNDFSVHRIIGRGGFGEVYGCRKADTGKMYAMKCLDKKRIKMKQGETLALNERIMLSLVSTGDCPFIVCMSYAFHTPDKLSFILDLMNGGDLHYHLSQHGVFSEADMRFYAAEIILGLEHMHNRFVVYRDLKPANILLDEHGHVRISDLGLACDFSKKKPHASVGTHGYMAPEVLQKGVAYDSSADWFSLGCMLFKLLRGHSPFRQHKTKDKHEIDRMTLTMAVELPDSFSPELRSLLEGLLQRDVNRRLGCLGRGAQEVKESPFFRSLDWQMVFLQKYPPPLIPPRGEDNAADAFDIGSFDEEDTKGIKLLDSDQELYRNFPLTISERWQQEVAETVFDTINAETDRLEARKKAKNKQLGHEEDYALGKDCIMHGYMSKMGNPFLTQWQRRYFYLFPNRLEWRGEGEAPQSLLTMEEIQSVEETQIKERKCLLLKIRGGKQFILQCDSDPELVQWKKELRDAYREAQQLVQRVPKMKNKPRSPVVELSKVPLVQRGSANGL
B4: the “receptor phosphorylation and receptor-mediated activation” value with GPCR (GRK2 AGC kinase C-tail mutation) was “defective in receptor phosphorylation and receptor-mediated activation”. Besides, in the data set on GPCR, the “activity against non-receptor substrates” value is “reduced activity against non-receptor substrates”.

These data come from article PMC2736393 (Biochemistry, 2009).
